# Data as given in ChEMBL document CHEMBL1143300, “Synthesis and activity evaluation of benzoylurea derivatives as potential antiproliferative agents” (Bioorg Med Chem Lett, 2009).
# Calls of active or inactive are those of the source. The calls are words filed in the database; no cut-off is given here.
# Legend:
# Type in all cases: functional, cell-based
# [1] = tested on: CCRF-CEM; test: Antiproliferative activity against human CEM cells after 72 hrs by MTT assay
# Method in brief: (§1)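 MTT read-out of tumour cell proliferation after 72 h of drug exposure. IC50 is the drug concentration giving 50% inhibition of proliferation. Each experiment was repeated three times under identical conditions.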
# [2] = tested on: Bel-7402; test: Antiproliferative activity against human Bel7402 cells after 72 hrs by MTT assay; conditions: Bel-7402, 72 h; method in brief: as §1
# [3] = tested on: SMMC-7721; test: Antiproliferative activity against human SMMC7721 cells after 72 hrs by MTT assay; conditions: SMMC-7721, 72 h; method in brief: as §1
# [4] = tested on: CCRF-CEM; test: Cell cycle arrest in human CEM cells assessed as accumulation at G2/M phase at 3.2 uM after 12 hrs by flow cytometry; conditions: 0.1 uM, in the assay text read “0.1 uM” for “3.2 uM”
# Method in brief: (§2)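 CEM cells were left untreated or drug-exposed for 12 h at 37 °C, then collected, fixed in methanol and DNA-stained with a fluorescent dye. Cell-cycle distribution was read by flow cytometry using a conventional cell cycle protocol, with untreated cells as reference.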
# [5] = tested on: CCRF-CEM; test: Cell cycle arrest in human CEM cells assessed as accumulation at G2/M phase at 0.1 uM after 12 hrs by flow cytometry; method in brief: as §2
# [6] = tested on: HepG2; test: Antiproliferative activity against human HepG2 cells after 72 hrs by MTT assay; conditions: HepG2, 72 h; method in brief: as §1
# [7] = tested on: CCRF-CEM; test: Cell cycle arrest in human CEM cells assessed as accumulation at G2/M phase at 0.69 uM after 12 hrs by flow cytometry; method in brief: as §2
# [8] = tested on: CCRF-CEM; test: Effect on necrosis-mediated morphological changes in human CEM cells assessed as destruction of cytoplasm and nucleic membrane at 0.69 uM after 12 hrs by Giemsa staining
# Method in brief: (§3)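 After 12 h of drug incubation, CEM cells were spun onto slides by cytospin, air-dried, fixed with methanol and Giemsa-stained. Morphology was examined at 400× magnification.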
# [9] = tested on: CCRF-CEM; test: Effect on apoptosis-mediated morphological changes in human CEM cells at 3.2 uM after 12 hrs by Giemsa staining; method in brief: as §3
# [10] = tested on: CCRF-CEM; test: Effect on necrosis-mediated morphological changes in human CEM cells assessed as destruction of cytoplasm and nucleic membrane at IC75 after 12 hrs by Giemsa staining; method in brief: as §3
smiles,measurement,setting,value
CNC(=O)NC(=O)c1cccc(NC(=O)CBr)c1,IC50,[1],3160 nM
NC(=O)NC(=O)/C=C/c1cccc(NC(=O)CBr)c1,IC50,[1],1380 nM
CNC(=O)NC(=O)c1cccc(NC(=O)C(C)Cl)c1 (configuration not stated),IC50,[1],> 20000 nM
CC[C@]1(O)C[C@H]2CN(CCc3c([nH]c4ccccc34)[C@@](C(=O)OC)(c3cc4c(cc3OC)N(C=O)[C@H]3[C@@](O)(C(=O)OC)[C@H](OC(C)=O)[C@]5(CC)C=CCN6CC[C@]43[C@@H]65)C2)C1 [VINCRISTINE],IC50,[2],40 nM
same,IC50,[3],52200 nM
same,Activity,[4],Active
same,Activity,[5],Active
CNC(=O)NC(=O)c1cccc(NC(=O)C(C)Br)c1 (configuration not stated),IC50,[1],9320 nM
CC(Br)C(=O)Nc1cccc(CC(=O)NC(N)=O)c1 (configuration not stated),IC50,[1],> 20000 nM
COc1cc(NC(=O)NC(=O)c2cccc(NC(=O)CBr)c2)cc(OC)c1OC,IC50,[1],330 nM
same,IC50,[2],1400 nM
same,IC50,[6],820 nM
same,IC50,[3],670 nM
same,Activity,[7],inactive
same,Activity,[8],Active
CC(Br)C(=O)Nc1cccc(C(=O)NC(=O)Nc2ccccc2)c1 (configuration not stated),IC50,[1],> 20000 nM
CC(Br)C(=O)Nc1cccc(C(=O)NC(=O)Nc2ccccn2)c1 (configuration not stated),IC50,[1],6230 nM
O=C(CBr)Nc1cccc(C(=O)NC(=O)Nc2ccc3c(c2)OCO3)c1,IC50,[1],1500 nM
NC(=O)NC(=O)Cc1cccc(NC(=O)CCl)c1,IC50,[1],12600 nM
CC(Br)C(=O)Nc1cccc(C(=O)NC(=O)Nc2ccc3c(c2)OCO3)c1 (configuration not stated),IC50,[1],12100 nM
CC(Br)C(=O)Nc1cccc(C(=O)NC(N)=O)c1 (configuration not stated),IC50,[2],1120 nM
same,IC50,[6],1200 nM
same,IC50,[3],9260 nM
same,Activity,[9],Active
O=C(CBr)Nc1cccc(C(=O)NC(=O)Nc2ccccc2)c1,IC50,[1],5010 nM
O=C(CBr)Nc1cccc(C(=O)NC(=O)Nc2ccccn2)c1,IC50,[1],700 nM
same,IC50,[2],1200 nM
same,IC50,[6],900 nM
same,IC50,[3],930 nM
same,Activity,[10],Active
COc1cc(NC(=O)NC(=O)c2cccc(NC(=O)C(C)Br)c2)cc(OC)c1OC (configuration not stated),IC50,[1],1330 nM
CNC(=O)NC(=O)c1cccc(NC(=O)CCl)c1,IC50,[1],9100 nM
